Data from ChEMBL document CHEMBL2406905, “Improving the antibacterial activity and selectivity of an ultra short peptide by hydrophobic and hydrophilic amino acid stretches” (Bioorg Med Chem Lett, 2013).
Calls of active or inactive are those of the source. The rule behind the calls is not given here.

What was measured:
[1] = (§1) Antibacterial activity against Vibrio cholerae non-O1 non-O139 assessed as growth inhibition after 24 hrs; format: functional; settings: for MIC90: Vibrio cholerae, non-O139, 24 h
[2] = system: Pseudomonas aeruginosa; assay: Antibacterial activity against Pseudomonas aeruginosa ATCC 27853 assessed as growth inhibition after 24 hrs; format: functional
How it was run: (§2)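 Log-phase bacteria adjusted to OD600 0.001 in nutrient broth. Peptide dilutions in 20 mM Tris–HCl pH 7.4 were added; buffer alone served as control. Incubation was 37 °C for 24 h. % inhibition was calculated from the OD600 change (24 h minus time zero) relative to the control change. MIC was the concentration giving >90% growth inhibition.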

[3] = system: Staphylococcus aureus; assay: Antibacterial activity against Staphylococcus aureus ATCC 25923 assessed as growth inhibition after 24 hrs; format: functional; settings: for MIC90: Staphylococcus aureus, ATCC 25923, 24 h; how it was run: as §2
[4] = system: Escherichia coli; assay: Antibacterial activity against Escherichia coli ATCC 25922 assessed as growth inhibition after 24 hrs; format: functional; how it was run: as §2
[5] = system: Salmonella typhi; assay: Antibacterial activity against Salmonella typhi DMST 22842 assessed as growth inhibition after 24 hrs; format: functional, Salmonella enterica subsp. enterica serovar Typhi; settings: for MIC90: Salmonella enterica, DMST 22842, 24 h
[6] = system: Staphylococcus epidermidis; assay: Antibacterial activity against Staphylococcus epidermidis ATCC 12228 assessed as growth inhibition after 24 hrs; format: functional; settings: for MIC90: Staphylococcus epidermidis, ATCC 12228, 24 h; how it was run: as §2
[7] = system: Escherichia coli; assay: Antibacterial activity against Escherichia coli ATCC 25922 assessed as appearance of blebs on cell surface at 10 X MIC after 1 min by SEM analysis; format: functional, organism-based
How it was run: (§3)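 Bacterial suspension at OD600 0.1 was exposed to peptide at 10× MIC for 1 min and 60 min. The negative control was 20 mM Tris–HCl buffer. Cell morphology was then examined by scanning electron microscopy.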

[8] = system: RAW264.7; assay: Cytotoxicity against mouse RAW264.7 cells assessed as cell viability at 1 to 91 ug/ml after 48 hrs by MTT assay; format: cell-based; settings: raw264.7, 48 h
How it was run: (§4)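 Monolayer cell viability was read by MTT. Results are given as mean ± SEM (n = 8). Significance was tested by one-way ANOVA with Scheffe's multiple range test (p < 0.05).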

[9] = system: Vero; assay: Cytotoxicity against african green monkey Vero cells assessed as cell viability at 1 to 91 ug/ml after 48 hrs by MTT assay; format: cell-based; settings: chlorocebus sabaeus; how it was run: as §4
[10] = Therapeutic index, ratio of MHC for human RBC to MIC for Vibrio cholerae non-O1 non-O139; settings: human red blood cells (RBC), read-out: TI
How it was run: (§5)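 Index was calculated as MHC/MIC. MHC was the lowest peptide concentration producing 5% hemolysis of human red blood cells. MIC was the concentration giving >90% inhibition of bacterial growth (OD600) after 24 h at 37 °C in nutrient broth, with bacteria starting at OD600 0.001.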

[11] = Therapeutic index, ratio of MHC for human RBC to MIC for Staphylococcus aureus ATCC 25923; settings: human red blood cells (RBC), read-out: TI; how it was run: as §5
[12] = Therapeutic index, ratio of MHC for human RBC to MIC for Pseudomonas aeruginosa ATCC 27853; settings: human red blood cells (RBC), read-out: TI; how it was run: as §5
[13] = Therapeutic index, ratio of MHC for human RBC to MIC for Escherichia coli ATCC 25922; settings: human red blood cells (RBC), read-out: TI; how it was run: as §5
[14] = Therapeutic index, ratio of MHC for human RBC to MIC for Salmonella typhi DMST 22842; settings: human red blood cells (RBC), read-out: TI; how it was run: as §5
[15] = Therapeutic index, ratio of MHC for human RBC to MIC for Staphylococcus epidermidis ATCC 12228; settings: human red blood cells (RBC), read-out: TI; how it was run: as §5
[16] = Hemolytic activity in human RBC at 1 to 91 ug/ml; format: ADME, cell-based; settings: erythrocyte
How it was run: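 Human red blood cells were exposed to peptide. Minimal hemolytic concentration was taken as the lowest peptide concentration producing 5% hemolysis.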

[17] = system: Staphylococcus epidermidis; assay: Bactericidal activity against Staphylococcus epidermidis ATCC 12228 assessed as reduction in CFU at 23 ug/mL after 48 hrs; format: functional; design: scale not given: the % may be the effect or the level left
How it was run: (§6)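 After the 24 h, 37 °C broth-microdilution exposure (log-phase inoculum at OD600 0.001, peptide in 20 mM Tris–HCl pH 7.4), 5 μL from each well was plated on agar and incubated at 37 °C for 48 h. 100% bactericidal concentration was the concentration giving a 99.9% CFU reduction from the starting inoculum.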

[18] = system: Escherichia coli; assay: Bactericidal activity against Escherichia coli ATCC 25922 assessed as reduction in CFU at 11 ug/mL after 48 hrs; format: functional; design: scale not given: the % may be the effect or the level left; how it was run: as §6
[19] = system: Vibrio cholerae non-O1; assay: as §1; format: functional
[20] = system: Salmonella typhi; assay: Bactericidal activity against Salmonella typhi DMST 22842 assessed as reduction in CFU at 23 ug/mL after 48 hrs; format: functional, Salmonella enterica subsp. enterica serovar Typhi; design: scale not given: the % may be the effect or the level left
How it was run: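 Bacteria at OD600 0.001 in nutrient broth were exposed to peptide in 20 mM Tris–HCl (pH 7.4) at 37 °C for 24 h. A sample from each well was then plated on agar and incubated at 37 °C for 48 h. Bactericidal activity was taken as a 99.9% CFU reduction versus the starting inoculum.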

[21] = system: Salmonella typhi; assay: Antibacterial activity against Salmonella typhi DMST 22842 assessed as appearance of rough and wavy cell morphology at 10 X MIC after 1 min by SEM analysis; format: functional, organism-based; settings: Salmonella enterica subsp. enterica serovar Typhi
How it was run: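 Bacterial suspension (OD600 0.1) was incubated with peptide at 10×MIC for 1 and 60 min, with 20 mM Tris–HCl buffer as negative control. Cell morphology was examined by scanning electron microscopy.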

[22] = system: Staphylococcus epidermidis; assay: Antibacterial activity against Staphylococcus epidermidis ATCC 12228 assessed as appearance of rough and wavy cell morphology at 10 X MIC after 1 min by SEM analysis; format: functional, organism-based; how it was run: as §3
[23] = system: Escherichia coli; assay: Bactericidal activity against Escherichia coli ATCC 25922 assessed as reduction in CFU at 46 ug/mL after 48 hrs; format: functional; design: scale not given: the % may be the effect or the level left; how it was run: as §6
[24] = Pseudomonas aeruginosa, ATCC 27853, 24 h
[25] = Escherichia coli, ATCC 25922, 24 h

Substance | MIC90 [1] [µg/mL] | MIC90 [2, 24] [µg/mL] | growth inhibition (GI) [3] [%] | MIC90 [3] [µg/mL] | growth inhibition (GI) [4] [%] | MIC90 [4, 25] [µg/mL] | growth inhibition (GI) [5] [%] | MIC90 [5] [µg/mL] | growth inhibition (GI) [6] [%] | MIC90 [6] [µg/mL] | Activity [8] | selectivity ratio [10] | selectivity ratio [11] | selectivity ratio [13] | selectivity ratio [14] | selectivity ratio [15] | Activity [16] | Activity [17] | MIC90 [19] | MIC90 [2] | further results
H-NGVQPKY-OH | > 200 | > 200 | <90 | > 200 | <90 | > 200 | <90 | > 200 | <90 | > 200 |  |  |  |  |  |  |  |  |  |  | growth inhibition (GI) [1]: <90%; growth inhibition (GI) [2]: <90%
H-NGVQPKYKWWKWWKKWW-NH2 | 11 | 91 |  | 46 |  | 11 |  | 23 |  | 23 | Non-toxic | 4 | 1 | 4 | 2 | 2 | Non-toxic | 100% |  |  | Activity [7]: Active; Activity [9]: Non-toxic; selectivity ratio [12]: 0.5; Activity [18]: 100%
H-NGVQPKYKWWKWWKKWWW-NH2 |  |  | <90 | > 91 |  | 11 |  | 23 |  | 23 |  |  | < 0.5 | 2 | 1 | 1 | Toxic | 100% | inactive | inactive | Activity [7]: Active; Activity [20]: 100%; Activity [18]: 100%
H-NGVQPKYRWWRWWRRWW-NH2 | 46 |  |  | 91 |  | 46 |  | 23 |  | 23 | Non-toxic | 1 | 0.5 | 1 | 2 | 2 | Non-toxic | Active |  | inactive | Activity [21]: Active; Activity [22]: Active; Activity [9]: Non-toxic; Activity [23]: 100%
H-NGVQPKYRWWRWWRRWW-OH |  |  | <90 | > 91 |  | 46 | <90 | > 91 |  | 23 | Toxic |  | < 0.25 | 0.5 | < 0.25 | 1 | Toxic | Active | inactive | inactive | Activity [21]: Active; Activity [22]: Active; Activity [9]: Toxic; Activity [23]: 100%
H-NGVQPKYRWWRWWRRWWW-OH |  |  | <90 | > 91 | <90 | > 91 | <90 | > 91 |  | 91 |  |  | < 0.25 | < 0.25 | < 0.25 | 0.25 | Toxic |  | inactive | inactive | 
H-NGVQPKYRWWRWWRRWWWW-NH2 |  | > 91 | <90 | > 91 | <90 | > 91 | <90 | > 91 |  | 91 |  |  | < 0.06 | < 0.06 | < 0.06 | 0.06 | Toxic |  | inactive |  | selectivity ratio [12]: < 0.06; growth inhibition (GI) [2]: <90%
H-NGVQPWYKWWKWWKKWW-NH2 | 91 |  | <90 | > 91 | <90 | > 91 | <90 | > 91 |  | 91 |  | 0.06 | < 0.06 | < 0.06 | < 0.06 | 0.06 | Toxic |  |  | inactive | 
H-RWWRWWRRWW-NH2 | 23 | 46 | <90 | > 91 | <90 | > 91 | <90 | > 91 | <90 | > 91 |  | 0.08 | < 0.02 | < 0.02 | < 0.02 | < 0.02 | Toxic |  |  |  | selectivity ratio [12]: 0.04
H-RWWRWWRRWWW-NH2 | > 91 |  | <90 | > 91 |  |  | <90 | > 91 | <90 | > 91 |  | < 0.02 | < 0.02 |  | < 0.02 | < 0.02 | Toxic |  |  | inactive | growth inhibition (GI) [1]: <90%; MIC90 [4]: inactive
